From ChEMBL document CHEMBL1144233 (Bioorg Med Chem Lett, 2008)
The source made the active and inactive calls. No cut-off for these calls is given here.

Key:
[1] = biological target: T1, Metabotropic glutamate receptor 4 (Homo sapiens, UniProt Q14833); experiment: Activity at human mGluR4 expressed in CHO cells assessed as fold potentiation of glutamate-induced calcium flux at 30 uM by fluorescence assay relative to control
Target sequence in this assay (Q14833 whole entry, looked up): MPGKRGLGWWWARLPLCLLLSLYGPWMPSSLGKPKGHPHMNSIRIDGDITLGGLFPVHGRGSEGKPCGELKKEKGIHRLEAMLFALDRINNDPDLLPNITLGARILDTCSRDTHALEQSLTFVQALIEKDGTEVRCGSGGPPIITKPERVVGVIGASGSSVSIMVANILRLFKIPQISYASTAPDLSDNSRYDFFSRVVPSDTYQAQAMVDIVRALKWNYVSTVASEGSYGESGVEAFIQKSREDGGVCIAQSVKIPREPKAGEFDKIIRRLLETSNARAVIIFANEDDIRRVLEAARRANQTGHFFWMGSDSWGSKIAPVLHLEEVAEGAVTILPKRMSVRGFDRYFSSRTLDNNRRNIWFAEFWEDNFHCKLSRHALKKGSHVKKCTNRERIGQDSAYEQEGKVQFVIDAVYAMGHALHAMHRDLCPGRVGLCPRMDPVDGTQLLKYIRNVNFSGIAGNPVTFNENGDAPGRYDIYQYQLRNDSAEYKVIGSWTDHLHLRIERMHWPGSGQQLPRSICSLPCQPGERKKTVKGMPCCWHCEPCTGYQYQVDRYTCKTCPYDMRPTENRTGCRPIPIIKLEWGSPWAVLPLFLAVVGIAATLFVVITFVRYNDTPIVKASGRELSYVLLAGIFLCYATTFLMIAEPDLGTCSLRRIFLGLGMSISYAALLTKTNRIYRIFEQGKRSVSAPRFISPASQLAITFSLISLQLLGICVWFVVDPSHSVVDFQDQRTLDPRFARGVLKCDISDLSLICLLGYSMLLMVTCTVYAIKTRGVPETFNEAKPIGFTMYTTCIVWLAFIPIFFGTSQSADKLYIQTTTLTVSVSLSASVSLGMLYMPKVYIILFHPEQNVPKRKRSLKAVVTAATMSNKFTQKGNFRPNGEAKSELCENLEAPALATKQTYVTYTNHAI

[2] = biological target: Metabotropic glutamate receptor 1 (Rattus norvegicus) (UniProt P23385); experiment: (§1) Antagonist activity at rat mGluR1 expressed in Syrian golden hamster BHK cells assessed as […] of glutamate-induced calcium flux by fluorescence assay; format: functional, cell-based; set-up: scale not given: the % may be the effect or the level left
Chain of Metabotropic glutamate receptor 1 (Rattus norvegicus) (P23385 19-1199 limits assumed): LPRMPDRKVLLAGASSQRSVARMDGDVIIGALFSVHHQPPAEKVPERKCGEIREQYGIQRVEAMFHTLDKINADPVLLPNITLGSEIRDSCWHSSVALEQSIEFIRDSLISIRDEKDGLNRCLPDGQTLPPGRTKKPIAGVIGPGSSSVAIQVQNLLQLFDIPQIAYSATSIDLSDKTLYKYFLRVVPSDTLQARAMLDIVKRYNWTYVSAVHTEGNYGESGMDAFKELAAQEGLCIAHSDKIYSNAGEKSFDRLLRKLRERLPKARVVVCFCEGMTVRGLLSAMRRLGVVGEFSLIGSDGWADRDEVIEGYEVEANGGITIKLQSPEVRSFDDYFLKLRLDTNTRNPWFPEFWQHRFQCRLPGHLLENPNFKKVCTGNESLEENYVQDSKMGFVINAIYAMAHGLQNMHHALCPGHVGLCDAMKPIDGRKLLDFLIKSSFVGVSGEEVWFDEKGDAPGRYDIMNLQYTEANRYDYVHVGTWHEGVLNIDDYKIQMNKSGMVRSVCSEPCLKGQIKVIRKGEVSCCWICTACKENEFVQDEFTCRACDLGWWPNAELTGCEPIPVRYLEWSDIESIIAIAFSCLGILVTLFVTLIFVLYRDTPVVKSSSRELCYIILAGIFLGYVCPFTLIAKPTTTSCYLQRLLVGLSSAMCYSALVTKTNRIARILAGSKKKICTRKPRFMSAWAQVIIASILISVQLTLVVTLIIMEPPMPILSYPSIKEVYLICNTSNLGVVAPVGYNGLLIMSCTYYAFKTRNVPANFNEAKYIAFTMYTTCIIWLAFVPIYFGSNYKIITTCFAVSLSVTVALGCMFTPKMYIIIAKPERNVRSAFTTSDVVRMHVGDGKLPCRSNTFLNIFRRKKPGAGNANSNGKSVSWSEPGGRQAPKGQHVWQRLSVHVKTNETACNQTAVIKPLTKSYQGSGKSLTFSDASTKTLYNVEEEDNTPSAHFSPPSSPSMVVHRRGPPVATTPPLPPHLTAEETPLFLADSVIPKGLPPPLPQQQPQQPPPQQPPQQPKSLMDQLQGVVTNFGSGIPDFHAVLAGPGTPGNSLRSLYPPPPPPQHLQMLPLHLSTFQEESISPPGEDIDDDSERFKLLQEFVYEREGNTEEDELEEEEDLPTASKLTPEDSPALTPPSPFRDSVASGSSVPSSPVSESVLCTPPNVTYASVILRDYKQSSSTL

[3] = biological target: Metabotropic glutamate receptor 1 (Rattus norvegicus, UniProt P23385); experiment: as §1; format: functional, cell-based
Chain of Metabotropic glutamate receptor 1 (P23385 whole entry): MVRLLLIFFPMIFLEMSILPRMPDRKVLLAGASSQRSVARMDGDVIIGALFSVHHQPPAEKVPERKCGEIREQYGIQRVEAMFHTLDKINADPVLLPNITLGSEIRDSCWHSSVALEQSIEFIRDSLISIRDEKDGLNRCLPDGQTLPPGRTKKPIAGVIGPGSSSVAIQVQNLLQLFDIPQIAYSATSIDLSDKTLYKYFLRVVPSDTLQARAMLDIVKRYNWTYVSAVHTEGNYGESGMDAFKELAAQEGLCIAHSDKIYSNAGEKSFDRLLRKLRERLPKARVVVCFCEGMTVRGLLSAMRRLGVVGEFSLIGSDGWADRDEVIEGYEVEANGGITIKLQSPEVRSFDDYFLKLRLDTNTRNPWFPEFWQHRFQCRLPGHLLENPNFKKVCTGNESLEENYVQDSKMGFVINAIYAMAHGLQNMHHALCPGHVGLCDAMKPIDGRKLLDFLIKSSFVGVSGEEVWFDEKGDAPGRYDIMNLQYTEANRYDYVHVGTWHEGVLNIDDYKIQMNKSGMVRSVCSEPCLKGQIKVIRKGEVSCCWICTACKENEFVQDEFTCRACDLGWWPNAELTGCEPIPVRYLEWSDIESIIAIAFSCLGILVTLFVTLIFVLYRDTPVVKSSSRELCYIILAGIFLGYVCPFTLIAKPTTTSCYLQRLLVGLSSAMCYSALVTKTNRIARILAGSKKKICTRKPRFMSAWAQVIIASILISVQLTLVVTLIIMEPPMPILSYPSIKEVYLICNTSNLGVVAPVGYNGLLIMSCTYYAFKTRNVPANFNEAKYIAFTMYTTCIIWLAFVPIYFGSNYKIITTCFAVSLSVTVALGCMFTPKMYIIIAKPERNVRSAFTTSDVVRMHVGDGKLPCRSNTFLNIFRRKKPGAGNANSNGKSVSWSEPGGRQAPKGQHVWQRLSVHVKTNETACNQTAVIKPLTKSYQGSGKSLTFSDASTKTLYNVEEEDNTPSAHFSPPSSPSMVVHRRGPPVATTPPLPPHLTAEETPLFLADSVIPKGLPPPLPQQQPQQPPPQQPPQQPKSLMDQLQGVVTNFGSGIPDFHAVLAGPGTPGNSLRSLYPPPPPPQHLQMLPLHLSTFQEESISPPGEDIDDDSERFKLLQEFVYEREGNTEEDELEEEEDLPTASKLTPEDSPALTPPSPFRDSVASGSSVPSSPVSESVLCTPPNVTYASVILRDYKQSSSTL

[4] = biological target: T1, Metabotropic glutamate receptor 4; experiment: Activity at human mGluR4 expressed in CHO coexpressing Gqi5 assessed as potentiation of glutamate-induced calcium flux by fluorescence assay; format: functional
Method in brief: (§2)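 CHO cells stably co-expressing human mGluR4 and chimeric Gqi5, plated 30,000 cells/well in assay medium (DMEM, 10% dialyzed FBS, 20 mM HEPES) and grown overnight at 37 °C, 5% CO₂. Loaded with 1 µM Fluo-4AM in HBSS/20 mM HEPES/2.5 mM probenecid for 45 min at 37 °C.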
Target sequence in this assay (Q14833 whole entry): as the sequence (Q14833 whole entry, looked up) above

[5] = biological target: T1, Metabotropic glutamate receptor 4; experiment: Activity at human mGluR4 expressed in CHO coexpressing Gqi5 assessed as potentiation of calcium flux by fluorescence assay in absence of glutamate; format: functional
Method in brief: as §2
Target sequence in this assay (Q14833 whole entry): as the sequence (Q14833 whole entry, looked up) above

Compound	fold change (FC) [1]	also measured
Cc1ccc(-n2ncc3c(N4CC(C)OC(C)C4)ncnc32)c(C)c1 (centres undefined)	3.5	
O=C(Nc1ccccc1)[C@]12C[C@H]1/C(=N\O)c1ccccc1O2		Activity [2]: 30%
Cc1ccc(-n2ncc3c(N4CCC(n5c(=O)[nH]c6ccccc65)CC4)ncnc32)c(C)c1	2.4	
CC1CCCN(c2ncnc3c2cnn3-c2ccccc2Cl)C1 (centres undefined)	2.7	

Further lines, with some results ahead:

fold change (FC) [1]	Compound	also measured
9.9	Cc1ccc(-n2ncc3c(N4CCCC(C(F)(F)F)C4)ncnc32)c(C)c1 (centres undefined)	
11.8	Cc1ccc(-n2ncc3c(N4CCCC(C)C4)ncnc32)c(C)c1 (centres undefined)	IC50 [3]: 2.6 µM; EC50 [4]: 4.6 µM; Activity [5]: inactive
